From ChEMBL document CHEMBL4477258, “Ca-asp bound X-ray structure and inhibition of Bacillus anthracis dihydroorotase (DHOase)” (Bioorg Med Chem, 2016)
Activity calls are given as the source filed them. The rule behind the calls is not given here.

Each molecule was assayed against T1, Dihydroorotase (Bacillus anthracis) (UniProt Q81WF0) (assay: Inhibition of Bacillus anthracis Sterne His-tagged DHOase expressed in Escherichia coli BL21(DE3) Gold cells using DHO as substrate assessed as enzyme activity at 25 or 400 uM preincubated for 10 mins followed by substrate addition measured after 30 mins by DAMO-TSC reagent based colorimetric assay relative to control). Settings: Bacillus anthracis str. Sterne.
T1 sequence (whole entry): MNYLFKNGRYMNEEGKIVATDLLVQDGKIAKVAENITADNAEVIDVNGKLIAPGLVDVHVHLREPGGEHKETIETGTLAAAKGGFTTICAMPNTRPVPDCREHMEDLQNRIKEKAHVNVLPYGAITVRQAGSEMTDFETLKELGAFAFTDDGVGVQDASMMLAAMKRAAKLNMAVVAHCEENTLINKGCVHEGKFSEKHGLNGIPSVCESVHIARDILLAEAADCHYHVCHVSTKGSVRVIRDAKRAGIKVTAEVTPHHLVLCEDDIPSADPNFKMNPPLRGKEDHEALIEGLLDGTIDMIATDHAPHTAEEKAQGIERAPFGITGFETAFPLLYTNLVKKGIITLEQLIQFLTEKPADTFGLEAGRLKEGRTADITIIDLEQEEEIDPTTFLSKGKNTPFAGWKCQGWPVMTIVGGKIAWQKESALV
Parameters: scale not given: the % may be the effect or the level left
Summary of the method: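 Reverse reaction run in duplicate. Fragments at 400 μM or compounds at 25 μM final, 10 min at room temperature. 10 μL of 320 μM DHO added, 30 min reaction, quenched with acidic DAMO-TSC. Colour developed 16 h in the dark, A540 read.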

| SMILES | Activity [%] |
| --- | --- |
| CSC1(NC#N)NCCc2c1[nH]c1ccc(F)cc21 (stereo not drawn) | < 50 |
| CCC1NCCn2cccc21 (stereo not drawn) | < 50 |
| COc1ccc2[nH]c3c(c2c1)CN(C(C)=O)CC3 | < 50 |
| COc1ccc2[nH]c3c(c2c1)CCNC31CCOCC1 | < 50 |
| CCC(=O)Nc1ccc(OC)cc1OC | < 50 |
| CCS(=O)(=O)N(C)c1ccc(C(=O)N2CCCC2)cc1 | < 50 |
| Cn1ccc2c(CO)cccc21 | < 50 |
| CCC(=O)Nc1cc(OC)cc(OC)c1 | < 50 |

Each molecule was assayed against T1, Dihydroorotase (Bacillus anthracis) (assay: Binding affinity to Bacillus anthracis Sterne His-tagged DHOase expressed in Escherichia coli BL21(DE3) Gold cells assessed as change in melting temperature at 400 uM incubated for 10 mins by SYPRO orange dye based fluorescence thermal shift assay). Settings: Bacillus anthracis str. Sterne.
Summary of the method: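 Histidine-tagged DHOase at 5 μM final in 50 mM MES pH 6.5, 0.01% CHAPS, 150 mM NaCl, 2 mM TCEP. Fragment added at 400 μM final and incubated 10 min at room temperature, then SYPRO Orange at 10X diluted from 5000X stock. Heated 25 to 95 °C at […], fluorescence read at ex/em 470/623 nm. Tm shift >2 °C scored as a hit.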

| SMILES | ΔTm [°C] |
| --- | --- |
| CSC1(NC#N)NCCc2c1[nH]c1ccc(F)cc21 (stereo not drawn) | > 2 |
| CCC1NCCn2cccc21 (stereo not drawn) | > 2 |
| COc1ccc2[nH]c3c(c2c1)CN(C(C)=O)CC3 | > 2 |
| COc1ccc2[nH]c3c(c2c1)CCNC31CCOCC1 | > 2 |
| CCC(=O)Nc1ccc(OC)cc1OC | > 2 |
| CCS(=O)(=O)N(C)c1ccc(C(=O)N2CCCC2)cc1 | > 2 |
| Cn1ccc2c(CO)cccc21 | > 2 |
| CCC(=O)Nc1cc(OC)cc(OC)c1 | > 2 |

Each molecule was assayed against T2, Dihydroorotase (Bacillus anthracis, UniProt Q81WF0) (assay: Binding affinity to Bacillus anthracis Sterne His-tagged DHOase expressed in Escherichia coli BL21(DE3) Gold cells by surface plasmon resonance analysis). Settings: not given.
T2 sequence (Q81WF0 whole entry): T1 sequence (whole entry)
Parameters: species or system Bacillus anthracis str. Sterne
Summary of the method: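 His-tag-cleaved DHOase amine-coupled to a CM5 chip at pH 4.5. Ethanolamine-blocked channel used as reference. Compounds run at 0–200 μM (2-fold dilutions) in PBS-P with 2% DMSO and 0.5 mM TCEP, at 10 μL/min and 25 °C. KD taken from steady-state affinity fit of equilibrium response. SD from three independent experiments.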

| SMILES | Kd |
| --- | --- |
| Cc1ccc2[nH]c3c(c2c1)CCNC3 | Not Active |
| COc1ccc2[nH]c(CN)cc2c1 | Not Active |

Same assay, conditions: read-out: Kd

| SMILES | Kd [µM] |
| --- | --- |
| CCC1NCCn2cccc21 (stereo not drawn) | 67 to 334 |
| COc1ccc2[nH]c3c(c2c1)CN(C(C)=O)CC3 | 205 |
| COc1ccc2[nH]c3c(c2c1)CCNC31CCOCC1 | 380 |
| CCC(=O)Nc1ccc(OC)cc1OC | 170 |
| COc1ccc2[nH]c3c(c2c1)CCNC3(NC#N)SC (stereo not drawn) | 21 to 119 |
| COc1ccc2[nH]c3c(c2c1)CCNC3 | 588 |
| CCS(=O)(=O)N(C)c1ccc(C(=O)N2CCCC2)cc1 | 67 to 334 |
| Cn1ccc2c(CO)cccc21 | 67 to 334 |
| CCC(=O)Nc1cc(OC)cc(OC)c1 | 157 |

Each molecule was assayed against T1, Dihydroorotase (Bacillus anthracis) (assay: (§1) Binding affinity to Bacillus anthracis Sterne His-tagged DHOase expressed in Escherichia coli BL21(DE3) Gold cells in presence of N-carbamyl-L-aspartate by surface plasmon resonance analysis). Settings: Bacillus anthracis str. Sterne.
Summary of the method: (§2)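 His-tag-cleaved DHOase immobilized on a CM5 chip, with a blank reference channel. Compounds run at 0–200 μM (2-fold dilutions) at 25 °C, 10 μL/min, in PBS-P with 2% DMSO, 0.5 mM TCEP and 1 mM Ca-asp. KD taken from steady-state affinity fit. SD from three independent experiments.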

| SMILES | Activity |
| --- | --- |
| CCC1NCCn2cccc21 (stereo not drawn) | Active |
| CCS(=O)(=O)N(C)c1ccc(C(=O)N2CCCC2)cc1 | Active |
| Cn1ccc2c(CO)cccc21 | Active |

The molecules below were run against T2, Dihydroorotase (assay: as §1). Settings: not given.
Parameters: species or system Bacillus anthracis str. Sterne
Summary of the method: as §2

| SMILES | Kd |
| --- | --- |
| Cc1ccc2[nH]c3c(c2c1)CCNC3 | Not Active |

Same assay, conditions: read-out: Kd

| SMILES | Kd [µM] |
| --- | --- |
| CSC1(NC#N)NCCc2c1[nH]c1ccc(F)cc21 (stereo not drawn) | > 1000 |
| COc1ccc2[nH]c3c(c2c1)CN(C(C)=O)CC3 | 215 |
| COc1ccc2[nH]c3c(c2c1)CCNC31CCOCC1 | 314 |
| CCC(=O)Nc1ccc(OC)cc1OC | 170 |
| COc1ccc2[nH]c3c(c2c1)CCNC3(NC#N)SC (stereo not drawn) | 144 |
| COc1ccc2[nH]c3c(c2c1)CCNC3 | 675 |
| CCC(=O)Nc1cc(OC)cc(OC)c1 | 281 |
